# Shown are actives, neighbours in structure and some others; about 1.9% of the full set was active somewhere.
# CXCR6 block – CXCR6 (human) receptor inhibition; O00574; CHO-K1 PathHunter CXCR6 beta-arrestin, luminescence; inhibition, % at 20 µM; 0.36% of 360,000 active; in the data active = inhibition above about 34%, passing the limit was not always enough;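 also: antagonist mode with CXCL16 agonist at 10 nM final; 0% = 10 nM CXCL16 with DMSO and 100% = unstimulated wells without agonist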
# Target sequence (O00574 whole entry, looked up): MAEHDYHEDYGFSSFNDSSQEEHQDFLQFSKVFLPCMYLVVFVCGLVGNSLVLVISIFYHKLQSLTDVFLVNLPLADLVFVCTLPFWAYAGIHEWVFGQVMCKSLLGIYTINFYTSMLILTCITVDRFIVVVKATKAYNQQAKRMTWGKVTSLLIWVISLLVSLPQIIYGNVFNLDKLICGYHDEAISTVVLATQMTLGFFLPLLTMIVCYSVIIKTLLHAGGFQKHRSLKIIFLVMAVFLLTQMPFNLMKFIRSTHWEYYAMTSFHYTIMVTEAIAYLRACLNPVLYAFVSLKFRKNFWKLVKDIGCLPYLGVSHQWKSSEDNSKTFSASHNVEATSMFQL
# APJ antag – blocks the human apelin receptor APJ; CHO-K1 APJ beta-arrestin complementation, luminescence; P35414; 0.32% of 330,000 active; inhibition, % at 20 µM;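 active = inhibition above about 40% at 20 µM, limit read from the data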;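 also: cells challenged with 10 nM apelin-13 agonist together with compound; plate controls were apelin-13 plus DMSO wells for no effect and DMSO wells lacking apelin-13 for full effect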
# TAG inh – reduces triacylglycerol accumulation in H9c2 cells | inhibition, % at 12.5 µM | Nile Red lipid (TAG) fluorescence; cells loaded with 200 µM oleic acid | AID 651582 | 0.66% of 230,000 active;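 active = pattern-corrected inhibition of lipid staining of at least 50% with the nuclear-stain viability signal not falling by more than 50%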;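 also: 0% = DMSO wells and 100% = triacsin C control wells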
# APJ agonist – agonists of human APJ apelin receptor; P35414; CHO-K1 APJ PathHunter beta-arrestin, luminescence; 0% DMSO wells, 100% apelin; activation, % at 20 µM; 0.11% of 330,000 active;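 active = activation more than six SD over the plate average, tested at 20 µM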;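 also: 0% = DMSO alone and 100% = apelin-13 at 10 nM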
#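 Assay system: CHO-K1 APJ beta-arrestin complementation cell line / Compound: single test compound dose, 20 µM final, 1% DMSO / Times: overnight seeding, 90 min compound at 25 °C, 1 h detection / Technique: beta-gal luminescence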
# EBI2 antag – antagonists of human EBI2 receptor. AID 651636. 0.81% of 360,000 active. P32249. EBI2 beta-arrestin recruitment, luminescence, 7a,25-OHC stimulated. inhibition, % at 5 µM; in the data active = inhibition above about 38%;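 also: enzyme fragment complementation signal reports receptor beta-arrestin coupling in cells; 0% = agonist plus DMSO wells and 100% = wells without agonist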
# CCR6 antag – blocks CCL20-driven beta-arrestin recruitment at human CCR6; P51684; inhibition, % at 20 µM; 0.49% of 340,000 active; CHO-K1 CCR6 PathHunter beta-arrestin, luminescence, CCL20-stimulated;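 active = compounds whose inhibition of the agonist-driven luminescence signal at 20 µM reaches about 50%, limit read from the data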;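 also: cells stimulated with CCL20 at 14 nM final; plate controls were DMSO with CCL20 for no effect and DMSO without agonist for full effect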
# Target sequence (P51684 whole entry, looked up): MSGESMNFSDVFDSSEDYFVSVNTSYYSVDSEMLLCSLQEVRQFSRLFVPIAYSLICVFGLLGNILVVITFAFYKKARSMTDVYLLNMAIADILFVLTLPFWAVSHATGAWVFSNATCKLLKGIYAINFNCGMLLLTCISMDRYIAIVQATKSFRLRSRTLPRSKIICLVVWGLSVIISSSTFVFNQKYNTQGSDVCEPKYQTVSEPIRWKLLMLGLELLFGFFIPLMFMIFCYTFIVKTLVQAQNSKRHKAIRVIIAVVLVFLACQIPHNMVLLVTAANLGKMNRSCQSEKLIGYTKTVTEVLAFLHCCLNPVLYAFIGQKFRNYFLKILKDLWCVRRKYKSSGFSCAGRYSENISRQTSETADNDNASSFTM
# APJ antag confirm – APJ receptor antagonism confirmation | inhibition, % at 20 µM | shares compounds with APJ antag | 66% of 950 active | APJ beta-arrestin recruitment, luminescence, antagonist mode; in the data active = inhibition above about 50%
# CXCR6 confirm – confirmation of human CXCR6 receptor antagonists. shares compounds with CXCR6 block. CHO-K1 CXCR6 PathHunter beta-arrestin, luminescence. 65% of 700 active. inhibition, % at 20 µM;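 active = mean inhibition over four retests above 40%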;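 also: receptor stimulated with 10 nM CXCL16 agonist; beta-galactosidase fragment complementation upon beta-arrestin recruitment to receptor; plate controls were CXCL16 plus DMSO for no effect and DMSO without CXCL16 for full effect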
# EBI2 conf – EBI2 (human) antagonism, single concentration confirmation; shares compounds with EBI2 antag; EBI2 beta-arrestin luminescence, 7a,25-OHC antagonism; inhibition, % at 5 µM; 29% of 2,400 active; AID 651997;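 active = inhibition of at least 50%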
# EBI2 agonist – EBI2 agonism counter-screen. shares compounds with EBI2 antag. 2,400 tested, under 10 active. EBI2-expressing cells, agonist mode, luminescence, 60 min; 0% vehicle, 100% 7α,25-dihydroxycholesterol control. AID 652000. activation, % at 5 µM;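 active = activation of at least 50%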
# bGal cs – counter-screen for EBI2 antagonists: E. coli beta-galactosidase inhibition; shares compounds with EBI2 antag; purified beta-galactosidase, luminescent Galacton Star, 15 min; inhibition, % at 5 µM; 1% of 2,400 active; AID 652176;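 active = replicate-average signal at least 3 plate SD below neutral wells, shown as high inhibition, flagging enzyme-inhibiting false positives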;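 also: 0% = DMSO wells with enzyme and 100% = wells lacking enzyme; higher means stronger loss of beta-gal luminescence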
# The depositor's hits bear a star; . = not tested or not shown.
SMILES,CXCR6 block,APJ antag,TAG inh,APJ agonist,EBI2 antag,CCR6 antag,CXCR6 confirm,others
Nc1cccc2c1C(=O)N(C(=O)/C=C/c1ccc(F)cc1)C2=O,48.3*,35.6,13.5,0.4,1.6,60.9*,38.3,
COc1ccccc1NCC(=O)c1ccc(C)c(C)c1,51.8*,32.3,-3.0,-8.6,8.3,81.9*,28.6,
COc1cccc(OC)c1C(=O)Nc1ccc2nc(C)c(C)nc2c1,65.2*,-2.4,3.5,-0.1,-12.6,3.4,-1.8,
CCCOc1ccc(C(=O)NNC(=S)NC(=O)c2cc(-c3ccc(Cl)cc3)nc3ccccc23)cc1,44.6*,30.0,30.7,-8.1,13.8,42.9,37.2,
CCCCN(CC)c1nc(-c2ccncc2)nc2ccccc12,-3.6,-9.2,4.2,-0.7,-5.5,5.8,.,
CSc1ccc(Cl)c(C(=O)Nc2cc(S(=O)(=O)N3CCOCC3)ccc2N2CCOCC2)c1,-2.3,7.8,-1.1,-1.8,8.0,10.8,.,
CCOC(=O)c1c(C)oc2c1c(C=NCc1ccccn1)c(O)c1ccccc12,98.0*,.,.,.,42.3,76.8*,63.8*,
CCc1ccc(C(=O)NNc2ccc(C)c(Cl)c2)cc1,9.5,52.7*,-21.4,-9.2,46.2*,38.4,.,APJ antag confirm=80.5*;EBI2 conf=22.9;EBI2 agonist=-2.7;bGal cs=-8.1
C/C(=N/NC(=O)c1ccc(C(C)(C)C)cc1)c1ccccn1,77.4*,69.1*,49.8,-18.7,74.3*,93.8*,82.2*,APJ antag confirm=88.2*;EBI2 conf=87.0*;EBI2 agonist=-3.4;bGal cs=6.6
CCN(CC)CCNC(=O)CCc1c(C)nc2c(c(C)nn2-c2ccc(C)c(C)c2)c1C,-5.6,18.0,.,-1.5,12.7,30.9,.,
Cc1ccc(NC(=O)C2=C(c3ccccc3)S(=O)(=O)CCS2(=O)=O)cc1,48.5*,20.6,91.5,4.9,24.4,.,52.8*,
CCOC(=O)C1=CN(Cc2cccc(-c3cccnc3)c2)S(=O)(=O)N(C)C1C (centres undefined),2.8,.,-8.7,.,14.4,17.6,.,
CCCc1cc(=O)oc2cc(OCC(=O)N3CC[C@@]4(O)CCCC[C@H]4C3)ccc12,-1.0,.,.,.,-3.1,.,.,
Oc1ccc(Cl)c2cccnc12,42.7*,.,12.2,.,16.9,65.7*,60.2*,
O=C(CNC(=O)C1CCCCC1)OCC(=O)c1cccc(Cl)c1,8.0,18.6,-4.9,-5.7,-5.2,15.5,.,
CC(=O)N1c2ccc(S(=O)(=O)N3CCC(C(=O)NCc4ccc(C)cc4)CC3)cc2CC1C (centres undefined),-10.4,4.7,.,-1.6,38.0,27.3,.,
CCCC(=O)OCCNc1cc(SCc2ccco2)c2nonc2c1[N+](=O)[O-],38.2*,-22.9,.,4.6,-26.0,67.4*,52.7*,
CCN(CC)CC(C)(C)C(=O)/C=C/c1ccc(/C=C/C(=O)C(C)(C)CN(CC)CC)cc1,97.9*,.,112.3*,.,78.4*,112.9*,95.4*,
N#Cc1ccc(NC(=O)Cn2cnc(S(=O)(=O)N3CCCC3)c2)cc1,7.2,4.9,.,-2.3,-15.0,10.8,.,
N=C1SCC(=O)N1c1ncc(Cc2ccc(F)cc2)s1,50.8*,4.4,3.3,-5.0,-6.4,.,67.8*,
CSc1ncc(Cl)c(C(=O)Nc2ccc(S(=O)(=O)Nc3nccc(C)n3)cc2)n1,4.5,9.8,7.3,-8.3,2.9,20.2,.,
COc1ccc(CN2C(=O)C(Cc3ccccc3)Nc3ncnc(N4CCN(c5ccccc5)CC4)c32)cc1 (centres undefined),70.4*,52.9*,-4.1,-20.7,44.1*,80.1*,68.2*,APJ antag confirm=110.0*;EBI2 conf=39.8;EBI2 agonist=-1.8;bGal cs=32.5*
CCCC(C)Sc1nc2c([nH]1)c(=S)n(C)c(=O)n2C (centres undefined),42.0*,.,0.8,.,1.6,40.1,15.8,
COc1ccc2nc(-n3c(O)c(C4=c5ccccc5=NC4=O)[nH]c3=S)sc2c1,64.5*,.,.,.,1.2,78.1*,51.8*,
Cc1ccc(C)c(S(=O)(=O)N2CCN(C(=O)c3n[nH]c(=O)c4ccccc34)CC2)c1,-8.8,1.8,-22.3,3.7,3.5,-2.2,.,
SMILES,CXCR6 block,APJ antag,TAG inh,APJ agonist,EBI2 antag,CCR6 antag,CXCR6 confirm,others
Cc1ccccc1COc1cccn2c(N(C)C(=O)CCC3CCCC3)c(C)nc12,12.1,.,2.0,.,8.9,.,.,
C=C(C)COc1ccc(-c2nc(N)ncc2-c2ccc(Cl)cc2)c(O)c1,5.6,-6.1,.,-3.1,18.3,-6.6,.,
Cc1ccc(OCCN2C(=O)c3ccccc3C2=O)c([N+](=O)[O-])c1,52.8*,47.9*,-1.3,-4.8,61.6*,46.3,58.3*,APJ antag confirm=66.2*;EBI2 conf=51.7*;EBI2 agonist=-0.2;bGal cs=7.4
C/C(=N\NC(=O)c1cccc(Br)c1)c1ccccn1,30.6,66.6*,49.6,-18.1,67.1*,65.3*,.,APJ antag confirm=59.3*;EBI2 conf=81.8*;EBI2 agonist=-1.9;bGal cs=9.1
CCOC(=O)C1CCCN(C(=O)/C=C/c2ccccc2)CC1 (centres undefined),-5.8,.,-9.0,.,42.4,.,.,
CCOc1ccc(OCC(=O)Nc2cccc(S(=O)(=O)NC3=NCCC3)c2)cc1,-2.5,.,5.3,.,-12.8,7.4,.,
CC(Oc1ccccc1)C(=O)N1CCC2(CC1)Oc1ccc(F)cc1C(=O)C21CC(c2ccc(Cl)cc2)=NO1 (centres undefined),2.8,-50.4,17.7,2.2,9.1,7.5,.,
NC(=O)c1cccc(-c2ccnc3c2CC(C(=O)NCc2ccc(F)c(F)c2)O3)c1 (centres undefined),0.9,.,5.1,.,4.0,.,.,
CN(CC(=O)Nc1cc(S(=O)(=O)N2CCCC2)ccc1Cl)Cc1cccs1,28.7*,-5.0,8.9,-4.8,8.9,31.9,51.5*,
Cc1cc2c(cc1C)NC(C)CC(=O)N2 (centres undefined),-1.2,.,-1.5,.,-6.7,1.7,.,
Cc1cc(C)c(NC(=O)CCN2C(=O)c3ccccc3S2(=O)=O)c(C)c1,1.2,9.8,1.7,-1.3,-9.1,16.4,.,
O=c1c(O)c(-c2ccccc2)oc2ccccc12,16.5,.,.,.,12.5,26.1,.,
O=C1C(Cc2ccccc2)Nc2ncnc(N3CCN(c4ccccc4)CC3)c2N1Cc1ccc(Cl)cc1 (centres undefined),67.9*,65.4*,-4.4,-16.8,64.6*,77.6*,69.8*,APJ antag confirm=103.9*;EBI2 conf=70.6*;EBI2 agonist=-3.6;bGal cs=39.4*
